Experimental findings from ChEMBL document CHEMBL1136006, “New PET imaging agent for the serotonin transporter: [(18)F]ACF (2-[(2-amino-4-chloro-5-fluorophenyl)thio]-N,N-dimethyl-benzenmethanamine)” (J Med Chem, 2002) are described below.

SMILES strings stand for the structures.

The species named for data set [1] is Rattus norvegicus. The data set is described as follows: Regional brain distribution of [18F]ACF radiolabeled compound in rat hypothalamus after 60 min. The note with it: in vivo, 1 h. Type of data set: ADME, organism-based. An outline of the steps:
(§1)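 Rats (three per group) under ether anesthesia got 30 μCi tracer in 0.2 mL saline into the femoral vein and were killed by cardiac excision at the stated time. Cortex, striatum, hippocampus, cerebellum, hypothalamus and the rest of brain were dissected, weighed and gamma counted. %dose/g was taken against counts of a diluted initial dose. Regional ratios are each region's %dose/g over cerebellum's. Mean ± SD.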

The test system of data set [2] is Rattus norvegicus. The data set is described as follows: Ratio of effect of pretreatment with (+)-McN5652 with a dose of 2 mg/kg (i.v.) on specific binding of [18F]ACF in rat brain hypothalamus to that of cerebellum. On the set-up: dose 2 mg/kg, route intravenous. Type of data set: ADME, organism-based. The note with it: in vivo, iv. The gist of the method:
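Rats (three per point) pretreated iv with competing drug at 2 mg/kg or saline (control) 5 min before iv [18F]ACF (50 μCi). At 1 h post tracer, brain regions (cortex, striatum, hippocampus, cerebellum, hypothalamus, remainder) dissected, weighed, counted as % dose/g and expressed as ratio to cerebellum. Average ± SD; ANOVA with Dunnett's test vs saline controls, p < 0.05.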

The subject of data set [3] is Rattus norvegicus. As to the kind of experiment: Effect of pretreatment with […] with a dose of 2 mg/kg (i.v.) on specific binding of [18F]ACF in rat brain blood. Type of data set: ADME, organism-based. On the set-up: dose 2 mg/kg, route intravenous. The following applies: in vivo, iv. An outline of the steps:
(§2)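 Rats pretreated iv with drug (2 mg/kg) or saline 5 min before iv [18F]ACF (50 μCi). Sacrificed 1 h after tracer. Brain regions were dissected, weighed and counted, and % dose/g was calculated against a diluted initial dose. Drug-treated rats were compared with saline controls by ANOVA/Dunnett's test (p<0.05). Three rats per point, average ± SD.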

Data set [4] has as its system Rattus norvegicus. As to the kind of experiment: Effect of pretreatment with (+)-McN5652 with a dose of 2 mg/kg (i.v.) on specific binding of [18F]ACF in rat brain cerebellum. Type of data set: ADME, organism-based. More on the design: dose 2 mg/kg, route intravenous. The note with it: in vivo, iv. The gist of the method: as §2
The species entered for data set [5] is Rattus norvegicus. As to the kind of experiment: Organ distribution of [18F]-ACF radiolabeled compound in rat kidney after 60 min. Type of data set: ADME, organism-based. The note with it: in vivo, 1 h. An outline of the steps:
(§3)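 Under ether anesthesia, 30 μCi no-carrier-added tracer in 0.2 mL saline injected into the femoral vein. Rats killed by cardiac excision at the stated time. Organs were removed, weighed and counted; % dose/organ was calculated against counts of a 1% initial-dose standard. Three rats per time, average ± SD.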

Data set [6] is filed under the species Rattus norvegicus. As to the kind of experiment: Organ distribution of [18F]-ACF radiolabeled compound in rat heart after 30 min. Type of data set: ADME, organism-based. The note with it: in vivo, 0.5 h. The gist of the method: as §3
Data set [7] has as its target Sodium-dependent noradrenaline transporter (Homo sapiens, UniProt P23975). The data set is described as follows: In vitro binding affinity in LLC-PK1 cells by Norepinephrine transporter binding assay by using [125I]-IPT as a radioligand. Type of data set: cell-based. An outline of the steps: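 LLC-PK1 cell membrane homogenates overexpressing DAT or NET. Incubated with 0.4 nM [125I]IPT and 8–10 competitor concentrations (10^-10 to 10^-5 M) in 50 mM Tris-HCl pH 7.4, 120 mM NaCl, 0.1% BSA for 1 h at room temperature. Nonspecific binding defined with 10 μM CFT. Filtered, gamma-counted, nonlinear regression. Mean ± SEM of three determinations in duplicate.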

The species entered for data set [8] is Rattus norvegicus. As to the kind of experiment: Ratio of regional brain distribution of [18F]-ACF radiolabeled compound in rat cerebellum to that of cerebellum after 60 min. Type of data set: ADME, organism-based. The note with it: in vivo, 1 h. An outline of the steps: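 Rats, three per time point, given 30 μCi tracer in 0.2 mL saline into femoral vein under ether anesthesia; killed at 2, 30, 60, 120 or 240 min. Cortex, striatum, hippocampus, cerebellum, hypothalamus and rest of brain dissected, weighed, counted; % dose/g against diluted initial dose, then each region divided by cerebellum. Average of three rats ± SD.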

For data set [9], the species on record is Rattus norvegicus. As to the kind of experiment: Ratio of regional brain distribution of [18F]ACF radiolabeled compound in rat striatum to that of cerebellum after 2 min. Type of data set: ADME, organism-based. The note with it: in vivo. An outline of the steps:
as §1

In data set [10] the test system is Rattus norvegicus. As to the kind of experiment: Effect of pretreatment with (+)-McN5652 with a dose of 2 mg/kg (i.v.) on specific binding of [18F]ACF in rat brain hypothalamus. Type of data set: ADME, organism-based. More on the design: dose 2 mg/kg, route intravenous. The following applies: in vivo, iv. The gist of the method:
as §2

The species named for data set [11] is Rattus norvegicus. The data set is described as follows: Organ distribution of [18F]ACF radiolabeled compound in rat brain after 240 min. The note with it: in vivo, 4 h. Type of data set: ADME, organism-based. An outline of the steps:
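Rats, three per time point, under ether anesthesia; 30 μCi tracer in 0.2 mL saline injected into femoral vein. Sacrificed by cardiac excision under ether at 2, 30, 60, 120 or 240 min. Organs removed, weighed and counted; % dose/organ calculated against counts of 1% of initial dose counted at the same time. Average of three rats ± SD.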

Sequence of Sodium-dependent noradrenaline transporter (P23975 whole entry, looked up): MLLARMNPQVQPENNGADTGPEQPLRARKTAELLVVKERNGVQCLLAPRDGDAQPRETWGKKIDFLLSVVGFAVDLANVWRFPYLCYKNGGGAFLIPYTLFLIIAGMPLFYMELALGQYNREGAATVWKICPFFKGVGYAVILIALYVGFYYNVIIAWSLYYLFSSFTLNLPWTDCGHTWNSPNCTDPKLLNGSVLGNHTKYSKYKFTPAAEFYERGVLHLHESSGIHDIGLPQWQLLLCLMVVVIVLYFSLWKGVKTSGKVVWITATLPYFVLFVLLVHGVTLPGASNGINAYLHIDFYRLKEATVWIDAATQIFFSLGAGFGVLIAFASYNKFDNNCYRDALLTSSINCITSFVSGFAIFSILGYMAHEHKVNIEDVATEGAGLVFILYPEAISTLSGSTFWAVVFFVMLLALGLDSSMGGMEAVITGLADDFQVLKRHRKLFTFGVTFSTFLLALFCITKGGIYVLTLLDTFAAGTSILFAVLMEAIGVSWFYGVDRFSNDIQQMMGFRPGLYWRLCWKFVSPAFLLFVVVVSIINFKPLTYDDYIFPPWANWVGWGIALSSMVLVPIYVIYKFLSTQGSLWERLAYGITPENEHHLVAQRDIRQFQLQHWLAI

For `CN(C)Cc1ccccc1Sc1cc(F)c(Cl)cc1N`, the Dose/g in data set [1] turned out to be 0.54%; in data set [3], 0.26%; in data set [4], 0.17%; in [5], 1.38 % dose/organ; in data set [6], 0.18 % dose/organ; in [10], 0.24%. Moreover, the Dose/g in [11] came out at 0.06 % dose/organ. Besides, the Ratio was 1.36 in [2], 1 in [8] and 1.41 in data set [9]. Also, the Ki in data set [7] is 650 nM.
